For one assay, the system named is K562. In words: Cytotoxicity against human K562 cells by MTT assay. Type of assay: functional, cell-based. For orientation: Tetrazolium dyes change colour on reduction, which living cells bring about.
For assay [1], the system named is Nucleic Acid. Kind of assay: Binding affinity to calf thymus DNA by fluorescence quenching technique. Type of assay: nucleic-acid assay. As to conditions: Bos taurus. The essentials: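 Calf thymus DNA was prepared as in line 1. Compound was held at 10 while ct-DNA was titrated at 0, 10, 20, 40, 60, 80, 100, 120, 140 and 160 in 20 mM Tris–HCl, pH 7.5. Solutions were equilibrated for 1 day at 25 °C in the dark, and fluorescence emission was recorded. Kb was fitted to a single-site quenching equation.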

The test system of the next assay is MCF7. Kind of assay: Cytotoxicity against human MCF7 cells by MTT assay. In kind it is functional, cell-based.
For the next assay, the system named is A549. In words: Cytotoxicity against human A549 cells by MTT assay. Type of assay: functional, cell-based.
In the next assay the test system is HCT-116. In words: Cytotoxicity against human HCT116 cells by MTT assay. In kind it is functional, cell-based.
Assay [2] relates to Nucleic Acid. In words: Binding affinity to calf thymus DNA assessed as hyperchromic effect at 10 uM by UV-Vis spectrophotometric analysis. The conditions noted are these: Bos taurus, in the assay text read “hypochromic” for “hyperchromic”. Type of assay: nucleic-acid assay. Put shortly:
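Its concentration was set by absorption at 260 nm (6600 M⁻¹ cm⁻¹), and it was stored at 4 °C and used within 4 days. UV–vis absorption spectra of compound (10) were recorded in 20 mM Tris–HCl, pH 7.5, 25 °C, with ct-DNA increasing from 0 to 160.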

In the next assay the test system is HeLa. Kind of assay: Cytotoxicity against human HeLa cells by MTT assay. In kind it is functional, cell-based.

The source made the active and inactive calls. No cut-off for these calls is given here. Where only a bound is given, the exact number is not on record here.

The results in this text go back to ChEMBL document CHEMBL2010798, “Selenium-containing naphthalimides as anticancer agents: design, synthesis and bioactivity” (Bioorg Med Chem, 2012).

For orientation: IC50 means the concentration at which inhibition is half-maximal. A lower IC50 goes with greater potency.

With `CN(C)CCN1C(=O)c2cccc3cc(N)cc(c23)C1=O` [AMONAFIDE], in the assay with K562, the IC50 is more than 50 µM.
In turn, `CN(C)CCN1C(=O)c2cccc3c(NCCSc4ccccc4)ccc(c23)C1=O` registered a Kb with Nucleic Acid [1] of 8.26 ×10⁴ /M. For the same compound, the IC50 is 19.1 µM with MCF7; 11.2 µM in the assay on K562; 18 µM in the assay with A549; 16.4 µM in the assay on HCT-116; 15.1 µM in the assay on HeLa. Besides, the result with Nucleic Acid [2] was Active.
Regarding `CCCCN1C(=O)c2cccc3c(NCC[Se]c4ccccc4)ccc(c23)C1=O`, the IC50 with MCF7, in the assay on K562, in the assay with A549, in the assay with HCT-116 and in the assay with HeLa was more than 25 µM throughout.
Regarding `CN(C)CCN1C(=O)c2cccc3c(N4CC[Se]CC4)ccc(c23)C1=O`, the IC50 worked out at 5.3 µM with MCF7; 5.3 µM with K562; 8.7 µM in the assay with A549; 5.4 µM with HCT-116; 5.6 µM in the assay with HeLa.
In the assay with Nucleic Acid [1], `CN(C)CCN1C(=O)c2cccc3c(NCC[Se]c4ccccc4)ccc(c23)C1=O` displayed a Kb of 2.43 ×10⁴ /M. Besides, the IC50 with MCF7 is 18.2 µM; in the assay on K562, 11.7 µM; with A549, 17.4 µM; in the assay with HCT-116, 19.5 µM; in the assay on HeLa, 16.8 µM. Moreover, the result with Nucleic Acid [2] was Active.
In the case of `CCCCCCCCN1C(=O)c2cccc3c(NCC[Se]c4ccccc4)ccc(c23)C1=O`, the IC50 turned out to be 11.6 µM in the assay with MCF7; 18.7 µM in the assay on K562; 20.6 µM in the assay with A549; 18.1 µM with HCT-116; 16.7 µM in the assay on HeLa.
On the same counts, the results for `CCN(CC)CCN1C(=O)c2cccc3c(NCC[Se]c4ccccc4)ccc(c23)C1=O` are 11.9 µM, 8.9 µM, 10.7 µM, 14.6 µM and 15.5 µM.
On the same counts, the results for `COc1ccc([Se]CCNc2ccc3c4c(cccc24)C(=O)N(CCN(C)C)C3=O)cc1` are 18.3 µM, 16.6 µM, 22.3 µM, 17.6 µM and 17.9 µM.
For `CN(C)CCN1C(=O)c2cccc3c(NCC[Se]c4ccc(OC(F)(F)F)cc4)ccc(c23)C1=O` the same measures were 16.4 µM, 9.4 µM, 14.4 µM, 9.9 µM and more than 25 µM.
As to `Cc1ccc([Se]CCNc2ccc3c4c(cccc24)C(=O)N(CCN(C)C)C3=O)cc1`, the IC50 with MCF7 is 19.3 µM; with K562, 21.3 µM; in the assay on A549 it was 21 µM; with HCT-116 it was 20 µM; in the assay with HeLa it was more than 25 µM.
